Active and inactive are the calls of the source. The rule behind the calls is not given here.
What was measured:
KOPN-8 [1] = assay: Induction of apoptosis in human KOPN8 cells assessed as decrease in caspase 3/7 level after 3 to 24 hrs by Western blot analysis; type: functional, cell-based
Outline: (§1)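 Western blot of KOPN-8 and MCF-7 lysates made in RIPA-type buffer (Tris pH 7.5, Triton X-100, deoxycholate, SDS) with protease and phosphatase inhibitors. 30 μg protein per lane was run on 4–12% Bis-Tris SDS-PAGE and transferred to nitrocellulose. Blots were probed for cleaved caspase-7 and PARP-1 and detected with IR-dye secondaries. Menadione served as positive control: 10 μM in KOPN-8, 30 μM in MCF-7. Blots are representative of three independent experiments.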

Raji = assay: Antiproliferative activity against human Raji cells assessed as reduction in cell viability at 0.1 to 250 uM by CellTiter-Glo assay; type: functional, cell-based
Outline: (§2)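 CellTiter-Glo luminescent viability readout. Cells kept at 37 °C under 5% CO2. HMEC primary cells grown in basal medium with growth kit; leukemia lines and murine BCR-ABL (WT, Bax/Bak DKO) cultured per earlier description. Positive controls: staurosporine 25 μM, gambogic acid 10 μM, a toxic quinoline. At least two biological replicates in technical triplicate; luminescence normalized to untreated controls; EC50 computed.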

U2OS [2] = assay: Induction of ROS generation in human U2OS cells at 30 uM incubated for 1 hr in presence of NAC by CellROX green reagent based fluorescence assay; type: functional, cell-based
Outline: (§3)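 CellROX green assay in MCF-7 or U2OS cells. Cells were exposed to test compound for 1 h at 37 °C alongside 0.5% DMSO (negative control) and menadione 10–30 μM (positive control), with or without NAC (50–500 μM) as scavenger. CellROX was then added at 5 μM final for 30 min. Cells were PBS-washed, fixed in 4% paraformaldehyde for 15 min, and fluorescence read at 535 nm.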

MCF7 [3] = assay: Induction of ROS generation in human MCF7 cells at 30 uM incubated for 1 hr by CellROX green reagent based fluorescence assay; type: functional, cell-based
Outline: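 CellROX green ROS assay: cells exposed 1 h at 37 °C (30 μM) with DMSO 0.5% (v/v) negative control, menadione 10 μM positive control, ± NAC (100 μM per figure legend). CellROX green added at 5 μM final, 30 min more; washed, fixed in 4% paraformaldehyde 15 min, fluorescence read at 485 ex/535 em. Mean and SD of at least three experiments; two-way ANOVA.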

SEM cells = assay: Antiproliferative activity against human SEM cells assessed as reduction in cell viability at 0.1 to 250 uM by CellTiter-Glo assay; type: functional, cell-based; outline: as §2
U2OS [4] = assay: Induction of mito-phagy in human U2OS cells transfected with mKeima-Red-Mito-7 at 1.25 to 2.5 uM incubated for 8 hrs by confocal scanning microscopic method; type: functional, cell-based
Outline: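 U2OS stably expressing mKeima-Red-Mito-7 (G418 250 μg/mL selection, flow-sorted) were plated at 40 000 cells per well and incubated overnight. Cells were treated 8 h at 37 °C; DMSO 0.5% served as negative control. Live cells were imaged by confocal microscopy at 60×. Mitophagy was scored as the ratio of mitophagy-event fluorescence to cytoplasmic mitochondrial fluorescence. Values are mean and SD of at least three experiments.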

KOPN-8 [5] = assay: Induction of mitochondrial membrane potential loss in human KOPN8 cells at 30 uM by TMRM staining based flow cytometric analysis; type: functional, cell-based; details: TDE = time-dependent effect
Outline: (§4)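 TMRM flow cytometry. KOPN-8 (4 × 10^4 or 5 × 10^5 per well) or MCF-7 (2 × 10^4 or 2 × 10^5 per well) were seeded 24 h, then treated 24–48 h. FCCP 10 μM was added 10 min before staining as positive control. Cells were stained with TMRM 100 nM for 0.5 h, then PBS-washed, resuspended in PBS with 1% FBS and analysed by flow cytometry; DAPI flagged compromised cells.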

KOPN-8 [6] = assay: Upregulation of Trx level in human KOPN8 at 1 uM after 3 to 6 hrs by Western blot analysis; type: functional, cell-based
Outline: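 Western blot of KOPN-8 or MCF-7 lysates, 30 μg protein per lane on 4–12% Bis-Tris SDS-PAGE and transferred to nitrocellulose. Blots were probed with an oxidative stress defense antibody cocktail (catalase, SOD1, Trx, smooth muscle actin) and tubulin, and detected with IR-dye secondaries on a LI-COR Odyssey.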

MCF7 [7] = assay: Induction of apoptosis in human MCF7 cells assessed as decrease in caspase 3/7 level after 3 to 24 hrs by Western blot analysis; type: functional, cell-based; outline: as §1
KOPN-8 [8] = assay: Induction of cell death in human KOPN8 cells at 4 to 10 uM after 24 hrs; type: functional, cell-based
MCF7 [9] = assay: Induction of ROS generation in human MCF7 cells at 30 uM incubated for 1 hr in presence of NAC by CellROX green reagent based fluorescence assay; type: functional, cell-based; outline: as §3
U2OS [10] = assay: Induction of ROS generation in human U2OS cells at 30 uM incubated for 1 hr by CellROX green reagent based fluorescence assay; type: functional, cell-based; outline: as §3
U2OS [11] = assay: Decrease in cell viability in human U2OS cells incubated for 24 hrs by GF-AFC reagent based ApoTox-Glo triplex assay; type: functional
Outline: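 ApoTox-Glo Triplex: cells held 12 h at 37 °C, then treated 24 h (100−0.15 μM). Viability/cytotoxicity reagent added, shaken, 30 min at 37 °C; viability read as GF-AFC fluorescence at 400Ex/505Em. Caspase-Glo 3/7 then added, 0.5 h at room temperature, luminescence read. Mean ± SEM of three independent experiments.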

U2OS [12] = assay: Induction of apoptosis in human U2OS cells assessed as increase in caspase 3/7 activity incubated for 24 hrs by caspase 3/7 reagent based ApoTox-Glo triplex assay; type: functional, cell-based
Outline: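 ApoTox-Glo Triplex assay in KOPN-8 or U2OS cells. Cells were incubated 12 h at 37 °C, then treated 24 h across 100–0.15 μM. Viability (GF-AFC, 400Ex/505Em) and cytotoxicity (bis-AAF-R110, 485Ex/520Em) were read after 30 min at 37 °C. Caspase-Glo 3/7 luminescence was then read after 0.5 h at room temperature. Values are mean ± SEM of three independent experiments.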

HMEC = assay: Cytotoxicity against human HMEC cells assessed as cell viability at >100 uM by CellTiter-Glo assay; type: cell-based; outline: as §2
B-ALL = assay: Cytotoxicity against BCR-ABL p185-positive mouse B-ALL cells overexpressing human MCL-1 assessed as inhibition of cell viability after 24 hrs by AnnexinV-FITC/propidium iodide staining based flow cytometric analysis; type: functional
MCF7 [13] = assay: Upregulation of Trx level in human MCF7 after 3 to 6 hrs by Western blot analysis; type: functional, cell-based
Outline: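 MCF-7 cells were exposed to compound for 3 or 6 h. Lysates were made in Tris-HCl pH 7.5 RIPA-type buffer with protease/phosphatase inhibitors and quantified by BCA. 30 μg protein per lane was run on 4–12% Bis-Tris SDS-PAGE in MES and transferred to nitrocellulose. Blots were probed for thioredoxin with tubulin as reference, detected with IR-dye secondaries (1:15 000) and scanned on an infrared imager.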

KOPN-8 [14] = assay: Induction of mitochondrial membrane potential loss in human KOPN8 cells at 1 to 3 uM after 24 to 48 hrs by TMRM staining based flow cytometric analysis; type: functional, cell-based; outline: as §4

SMILES	Activity (KOPN-8 [1])	inhibition (Raji)	Activity (U2OS [2])	Activity (MCF7 [3])	inhibition (SEM cells)	Activity (U2OS [4])	Activity (KOPN-8 [5])	Activity (KOPN-8 [6])	Activity (MCF7 [7])	Activity (KOPN-8 [8])	Activity (MCF7 [9])	Activity (U2OS [10])	inhibition (U2OS [11])	Activity (U2OS [12])	Activity (HMEC)	IC50 (B-ALL) [µM]	Activity (MCF7 [13])	Activity (KOPN-8 [14])
CC1=C2CC(C)(C)/C=C/C(=O)/C(C)=C\C3=C[C@H](C)C[C@]3(O2)C1=O [JATROPHONE]	Dose-dependent effect	Active	inactive	Active	Active	Active	Tde	Active	Dose-dependent effect	Active	inactive	Active	–	–	–	–	–	–
CC(=O)O[C@H]1/C2=C/[C@@H](C)C(=O)C[C@H]3[C@@H](/C=C(\C)C(=O)[C@H]2C[C@H]1C)C3(C)C	Dose-dependent effect	–	inactive	Active	–	Active	Tde	–	Dose-dependent effect	–	inactive	Active	Dose-dependent effect	Dose-dependent effect	Non-Toxic	3.31	Dose-dependent effect	Active

Reference: ChEMBL document CHEMBL4334444, “Studies of Jatrogossone A as a Reactive Oxygen Species Inducer in Cancer Cellular Models” (J Nat Prod, 2019)
